Active and inactive are the calls of the source. The rule behind the calls is not given here.
Key:
[1] = molecular target: T1, Protein kinase C epsilon type (Homo sapiens, UniProt Q02156); assay: Inhibition of PKCepsilon by SPA
T1 sequence (Q02156 whole entry): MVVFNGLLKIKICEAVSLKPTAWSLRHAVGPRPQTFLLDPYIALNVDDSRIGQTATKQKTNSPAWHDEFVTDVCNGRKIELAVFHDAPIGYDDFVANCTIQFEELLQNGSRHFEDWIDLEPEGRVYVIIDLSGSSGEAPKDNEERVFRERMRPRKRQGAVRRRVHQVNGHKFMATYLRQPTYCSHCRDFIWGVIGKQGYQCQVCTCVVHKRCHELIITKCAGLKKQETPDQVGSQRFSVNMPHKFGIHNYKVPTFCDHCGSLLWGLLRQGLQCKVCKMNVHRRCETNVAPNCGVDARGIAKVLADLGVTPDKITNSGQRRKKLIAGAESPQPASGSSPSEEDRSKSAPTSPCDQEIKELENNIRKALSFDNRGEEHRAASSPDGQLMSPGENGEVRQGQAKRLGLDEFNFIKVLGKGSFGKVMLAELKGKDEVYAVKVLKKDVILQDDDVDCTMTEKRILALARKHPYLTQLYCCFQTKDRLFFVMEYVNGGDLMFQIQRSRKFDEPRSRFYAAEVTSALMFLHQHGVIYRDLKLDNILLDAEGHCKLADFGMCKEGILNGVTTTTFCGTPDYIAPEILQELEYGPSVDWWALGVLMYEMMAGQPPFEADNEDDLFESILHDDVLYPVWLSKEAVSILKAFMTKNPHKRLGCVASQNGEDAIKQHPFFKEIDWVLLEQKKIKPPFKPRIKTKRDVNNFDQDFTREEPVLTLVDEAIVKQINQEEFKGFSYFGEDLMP

[2] = Dissociation constant, pKa of the compound; format: physicochemical
Rattus norvegicus [3] = organism: Rattus norvegicus; assay: Immunosuppressive activity in rat localized graft-versus-host model; format: functional, organism-based
Rattus norvegicus [4] = organism: Rattus norvegicus; assay: Prolongation of allograft survival in rat heterotropic heart transplant model; format: functional, organism-based
Cynomolgus monkey = assay: Prolongation of allograft survival in cynomolgus monkey renal allograft model; format: functional, organism-based; conditions: Macaca fascicularis
[5] = molecular target: Protein kinase C zeta type (Homo sapiens, UniProt Q05513); assay: Inhibition of PKCzeta by SPA
[6] = AUC (0 to infinity) in OFA rat at 5 mg/kg, iv; format: ADME, organism-based; design: time infinity, dose 5 mg/kg, route intravenous; conditions: plasma
How it was run: (§1)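 Rats dosed either 5 mg/kg iv in 75% saline (0.9%)-25% PEG400 or 20 mg/kg po in 75% water-25% PEG400. OFA or Lewis rats were used depending on the compound. Values are averages of three animals. AUC is extrapolated to infinity. Oral bioavailability (F) comes from the po and iv exposures.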

[7] = Elimination half life in OFA rat at 5 mg/kg, iv; format: ADME, organism-based; design: dose 5 mg/kg, route intravenous; conditions: in vivo, read-out: beta t1/2 (converted); how it was run: as §1
[8] = Volume of distribution at steady state in OFA rat at 5 mg/kg, iv; format: ADME, organism-based; design: dose 5 mg/kg, route intravenous; conditions: in vivo, read-out: Vdss; how it was run: as §1
[9] = Tmax in OFA rat at 20 mg/kg, po; format: ADME, organism-based; design: dose 20 mg/kg, route oral; conditions: in vivo; how it was run: as §1
[10] = Cmax in OFA rat at 20 mg/kg, po; format: ADME, organism-based; design: dose 20 mg/kg, route oral; conditions: in vivo; how it was run: as §1
[11] = Oral bioavailability in OFA rat at 20 mg/kg, po; format: ADME, organism-based; conditions: in vivo; how it was run: as §1
[12] = molecular target: Glycogen synthase kinase-3 beta (Homo sapiens, UniProt P49841); assay: Inhibition of human recombinant GSK3-beta
[13] = molecular target: Tyrosine-protein kinase JAK3 (Homo sapiens, UniProt P52333); assay: Inhibition of human recombinant JAK3
[14] = molecular target: Tyrosine-protein kinase ABL1 (Homo sapiens, UniProt P00519); assay: Inhibition of human recombinant Abl
[15] = molecular target: Tyrosine-protein kinase Fyn (Homo sapiens, UniProt P06241); assay: Inhibition of human recombinant Fyn
[16] = molecular target: Tyrosine-protein kinase JAK1 (Homo sapiens, UniProt P23458); assay: Inhibition of human recombinant JAK1
[17] = molecular target: Tyrosine-protein kinase receptor UFO (Homo sapiens, UniProt P30530); assay: Inhibition of human recombinant Axl
[18] = molecular target: ALK tyrosine kinase receptor (Homo sapiens, UniProt Q9UM73); assay: Inhibition of human recombinant Alk
[19] = molecular target: RAC-alpha serine/threonine-protein kinase (Homo sapiens, UniProt P31749); assay: Inhibition of human recombinant Akt1
[20] = molecular target: Tyrosine-protein kinase BTK (Homo sapiens, UniProt Q06187); assay: Inhibition of human recombinant Btk
Ephrin type-B receptor 4 = Ephrin type-B receptor 4 (Homo sapiens, UniProt P54760); assay: Inhibition of human recombinant EphB4
[21] = molecular target: Tyrosine-protein kinase HCK (Homo sapiens, UniProt P08631); assay: Inhibition of human recombinant Hck
[22] = molecular target: Receptor tyrosine-protein kinase erbB-2 (Homo sapiens, UniProt P04626); assay: Inhibition of human recombinant HER2
[23] = molecular target: Tyrosine-protein kinase JAK2 (Homo sapiens, UniProt O60674); assay: Inhibition of human recombinant JAK2
[24] = molecular target: Mitogen-activated protein kinase 8 (Homo sapiens, UniProt P45983); assay: Inhibition of human recombinant JNK1
Sequence of Mitogen-activated protein kinase 8 (P45983 whole entry): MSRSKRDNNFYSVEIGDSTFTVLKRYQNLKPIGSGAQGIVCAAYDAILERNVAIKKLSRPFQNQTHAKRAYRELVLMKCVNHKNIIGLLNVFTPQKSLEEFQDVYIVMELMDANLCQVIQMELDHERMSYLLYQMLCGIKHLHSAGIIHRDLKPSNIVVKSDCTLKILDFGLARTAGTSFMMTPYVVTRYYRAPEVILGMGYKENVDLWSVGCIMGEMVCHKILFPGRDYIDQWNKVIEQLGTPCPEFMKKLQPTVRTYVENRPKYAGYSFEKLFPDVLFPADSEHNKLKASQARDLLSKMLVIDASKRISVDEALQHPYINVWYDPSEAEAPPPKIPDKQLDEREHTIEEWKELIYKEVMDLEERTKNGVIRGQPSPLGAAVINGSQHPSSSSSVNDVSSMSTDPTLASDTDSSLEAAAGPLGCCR

[25] = molecular target: Mitogen-activated protein kinase 10 (Homo sapiens, UniProt P53779); assay: Inhibition of human recombinant JNK3
[26] = molecular target: Mast/stem cell growth factor receptor Kit (Homo sapiens, UniProt P10721); assay: Inhibition of human recombinant Kit
Sequence of Mast/stem cell growth factor receptor Kit (P10721 whole entry): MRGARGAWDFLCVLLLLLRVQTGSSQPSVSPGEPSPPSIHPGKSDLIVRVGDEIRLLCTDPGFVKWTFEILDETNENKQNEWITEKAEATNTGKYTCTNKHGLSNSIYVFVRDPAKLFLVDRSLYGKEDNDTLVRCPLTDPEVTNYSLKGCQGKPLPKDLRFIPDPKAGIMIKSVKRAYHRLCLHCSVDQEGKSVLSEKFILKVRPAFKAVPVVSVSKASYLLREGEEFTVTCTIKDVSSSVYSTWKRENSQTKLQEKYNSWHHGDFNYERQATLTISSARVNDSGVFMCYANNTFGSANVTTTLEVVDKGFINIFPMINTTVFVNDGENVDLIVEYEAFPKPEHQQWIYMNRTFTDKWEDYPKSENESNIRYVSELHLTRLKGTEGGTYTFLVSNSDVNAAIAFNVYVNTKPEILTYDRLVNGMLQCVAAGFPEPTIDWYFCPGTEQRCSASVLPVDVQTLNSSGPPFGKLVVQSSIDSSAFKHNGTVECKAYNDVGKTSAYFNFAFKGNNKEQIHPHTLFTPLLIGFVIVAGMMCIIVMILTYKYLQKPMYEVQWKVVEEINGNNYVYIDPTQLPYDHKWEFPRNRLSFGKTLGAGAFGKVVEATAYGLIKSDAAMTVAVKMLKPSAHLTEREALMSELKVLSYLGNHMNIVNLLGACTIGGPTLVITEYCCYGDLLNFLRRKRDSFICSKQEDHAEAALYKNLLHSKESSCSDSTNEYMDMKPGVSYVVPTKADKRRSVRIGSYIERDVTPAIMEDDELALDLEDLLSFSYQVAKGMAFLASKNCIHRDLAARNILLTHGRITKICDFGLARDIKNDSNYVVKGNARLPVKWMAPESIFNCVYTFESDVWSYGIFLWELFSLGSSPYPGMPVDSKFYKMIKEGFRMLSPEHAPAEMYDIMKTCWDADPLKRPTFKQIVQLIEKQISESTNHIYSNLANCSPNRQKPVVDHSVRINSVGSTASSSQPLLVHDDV

[27] = molecular target: Tyrosine-protein kinase Lck (Homo sapiens, UniProt P06239); assay: Inhibition of human recombinant Lck
[28] = molecular target: Hepatocyte growth factor receptor (Homo sapiens, UniProt P08581); assay: Inhibition of human recombinant Met
Sequence of Hepatocyte growth factor receptor (P08581 whole entry): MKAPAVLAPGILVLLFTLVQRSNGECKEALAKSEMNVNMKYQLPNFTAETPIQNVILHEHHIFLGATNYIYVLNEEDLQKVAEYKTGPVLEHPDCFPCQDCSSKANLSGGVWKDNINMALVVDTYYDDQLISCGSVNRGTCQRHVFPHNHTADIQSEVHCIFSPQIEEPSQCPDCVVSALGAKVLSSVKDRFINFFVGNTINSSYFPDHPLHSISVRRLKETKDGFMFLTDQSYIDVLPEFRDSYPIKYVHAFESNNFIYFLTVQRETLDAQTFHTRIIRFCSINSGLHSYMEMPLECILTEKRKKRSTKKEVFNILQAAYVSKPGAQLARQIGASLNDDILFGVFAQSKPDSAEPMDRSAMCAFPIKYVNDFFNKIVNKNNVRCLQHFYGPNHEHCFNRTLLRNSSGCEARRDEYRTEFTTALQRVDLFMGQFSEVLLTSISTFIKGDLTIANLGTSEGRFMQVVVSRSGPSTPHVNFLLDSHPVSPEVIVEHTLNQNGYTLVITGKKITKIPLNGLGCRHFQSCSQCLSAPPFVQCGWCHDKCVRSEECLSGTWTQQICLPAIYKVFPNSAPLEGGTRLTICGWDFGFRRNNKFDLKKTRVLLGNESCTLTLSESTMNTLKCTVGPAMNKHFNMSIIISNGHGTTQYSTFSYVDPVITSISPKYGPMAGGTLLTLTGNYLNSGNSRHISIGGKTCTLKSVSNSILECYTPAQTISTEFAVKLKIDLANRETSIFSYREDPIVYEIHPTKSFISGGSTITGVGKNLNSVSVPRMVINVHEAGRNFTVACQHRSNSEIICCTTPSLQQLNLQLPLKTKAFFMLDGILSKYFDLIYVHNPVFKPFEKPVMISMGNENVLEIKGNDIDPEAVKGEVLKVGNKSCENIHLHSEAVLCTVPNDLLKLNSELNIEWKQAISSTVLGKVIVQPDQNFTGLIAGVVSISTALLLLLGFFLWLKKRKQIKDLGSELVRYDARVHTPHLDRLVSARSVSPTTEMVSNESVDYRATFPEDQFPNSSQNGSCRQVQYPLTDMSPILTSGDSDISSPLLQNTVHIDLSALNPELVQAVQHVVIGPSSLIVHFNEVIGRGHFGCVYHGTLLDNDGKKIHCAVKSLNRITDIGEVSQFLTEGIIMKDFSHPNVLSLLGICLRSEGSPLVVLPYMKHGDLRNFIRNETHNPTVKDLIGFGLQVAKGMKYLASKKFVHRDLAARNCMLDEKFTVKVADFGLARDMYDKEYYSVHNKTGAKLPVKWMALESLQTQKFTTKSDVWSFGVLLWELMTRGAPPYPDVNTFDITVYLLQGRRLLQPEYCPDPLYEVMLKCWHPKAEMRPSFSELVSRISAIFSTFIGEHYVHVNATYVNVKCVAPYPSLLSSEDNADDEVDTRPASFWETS

[29] = molecular target: Serine/threonine-protein kinase PAK 2 (Homo sapiens, UniProt Q13177); assay: Inhibition of human recombinant PAK2
Sequence of Serine/threonine-protein kinase PAK 2 (Q13177 whole entry, canonical isoform): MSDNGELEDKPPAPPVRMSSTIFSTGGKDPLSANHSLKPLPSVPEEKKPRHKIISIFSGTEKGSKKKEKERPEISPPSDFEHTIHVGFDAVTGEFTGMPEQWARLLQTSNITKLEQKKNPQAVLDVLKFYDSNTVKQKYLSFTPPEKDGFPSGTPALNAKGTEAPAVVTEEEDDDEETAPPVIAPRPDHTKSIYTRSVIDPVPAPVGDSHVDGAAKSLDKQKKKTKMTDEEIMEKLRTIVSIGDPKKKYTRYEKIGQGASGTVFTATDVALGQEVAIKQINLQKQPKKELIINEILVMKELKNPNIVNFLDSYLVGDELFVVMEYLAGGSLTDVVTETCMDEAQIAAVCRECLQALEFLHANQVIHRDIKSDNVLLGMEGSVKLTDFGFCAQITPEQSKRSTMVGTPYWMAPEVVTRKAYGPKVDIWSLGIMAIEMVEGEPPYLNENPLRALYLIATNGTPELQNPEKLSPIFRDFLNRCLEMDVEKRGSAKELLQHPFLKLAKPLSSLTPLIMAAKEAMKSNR

[30] = molecular target: Phosphatidylinositol 4,5-bisphosphate 3-kinase catalytic subunit alpha isoform (Homo sapiens, UniProt P42336); assay: Inhibition of human recombinant PI3Kalpha
[31] = molecular target: Phosphatidylinositol 4,5-bisphosphate 3-kinase catalytic subunit beta isoform (Homo sapiens, UniProt P42338); assay: Inhibition of human recombinant PI3Kbeta
[32] = molecular target: Phosphatidylinositol 4,5-bisphosphate 3-kinase catalytic subunit gamma isoform (Homo sapiens, UniProt P48736); assay: Inhibition of human recombinant PI3Kgamma
[33] = molecular target: Phosphatidylinositol 4,5-bisphosphate 3-kinase catalytic subunit delta isoform (Homo sapiens, UniProt O00329); assay: Inhibition of human recombinant PI3Kdelta
[34] = molecular target: Proto-oncogene tyrosine-protein kinase receptor Ret (Homo sapiens, UniProt P07949); assay: Inhibition of human recombinant Ret
[35] = molecular target: Rho-associated protein kinase 1 (Homo sapiens, UniProt Q13464); assay: Inhibition of human recombinant ROCK1
[36] = molecular target: Rho-associated protein kinase 2 (Homo sapiens, UniProt O75116); assay: Inhibition of human recombinant ROCK2
Sequence of Rho-associated protein kinase 2 (O75116 whole entry): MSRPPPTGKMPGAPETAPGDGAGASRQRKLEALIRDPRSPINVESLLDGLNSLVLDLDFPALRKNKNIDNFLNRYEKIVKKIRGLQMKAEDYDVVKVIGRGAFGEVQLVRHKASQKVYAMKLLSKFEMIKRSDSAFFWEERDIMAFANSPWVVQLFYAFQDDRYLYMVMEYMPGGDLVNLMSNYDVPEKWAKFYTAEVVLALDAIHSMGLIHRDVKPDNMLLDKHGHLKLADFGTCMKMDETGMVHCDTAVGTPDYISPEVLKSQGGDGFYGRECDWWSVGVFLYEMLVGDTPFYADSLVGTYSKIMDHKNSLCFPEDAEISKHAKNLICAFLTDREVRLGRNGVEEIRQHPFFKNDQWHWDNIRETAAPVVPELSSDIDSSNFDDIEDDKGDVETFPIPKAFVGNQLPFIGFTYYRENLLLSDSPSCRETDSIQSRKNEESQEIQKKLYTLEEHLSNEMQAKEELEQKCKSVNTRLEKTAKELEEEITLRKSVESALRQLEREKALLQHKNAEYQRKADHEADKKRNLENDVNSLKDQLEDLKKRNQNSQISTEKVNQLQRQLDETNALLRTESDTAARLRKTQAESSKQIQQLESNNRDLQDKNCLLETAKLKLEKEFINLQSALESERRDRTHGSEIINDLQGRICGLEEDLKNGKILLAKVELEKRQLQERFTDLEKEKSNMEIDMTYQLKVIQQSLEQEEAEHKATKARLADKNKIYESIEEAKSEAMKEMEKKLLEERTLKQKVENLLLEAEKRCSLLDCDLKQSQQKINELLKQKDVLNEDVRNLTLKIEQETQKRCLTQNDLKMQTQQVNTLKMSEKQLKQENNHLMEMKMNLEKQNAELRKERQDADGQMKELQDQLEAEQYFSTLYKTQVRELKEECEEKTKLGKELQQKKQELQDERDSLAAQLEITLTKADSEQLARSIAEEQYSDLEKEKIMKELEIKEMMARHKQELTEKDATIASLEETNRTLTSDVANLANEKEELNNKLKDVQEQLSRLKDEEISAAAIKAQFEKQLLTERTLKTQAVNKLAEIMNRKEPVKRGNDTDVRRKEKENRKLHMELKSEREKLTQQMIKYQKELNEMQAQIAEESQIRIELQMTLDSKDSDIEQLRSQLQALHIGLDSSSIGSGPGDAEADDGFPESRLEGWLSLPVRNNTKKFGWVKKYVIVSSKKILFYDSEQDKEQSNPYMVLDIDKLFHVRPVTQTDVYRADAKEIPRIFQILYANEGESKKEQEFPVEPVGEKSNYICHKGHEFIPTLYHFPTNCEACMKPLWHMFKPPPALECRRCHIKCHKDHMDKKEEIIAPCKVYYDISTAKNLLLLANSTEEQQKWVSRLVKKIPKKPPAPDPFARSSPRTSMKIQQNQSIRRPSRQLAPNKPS

[37] = molecular target: Tyrosine-protein kinase SYK (Homo sapiens, UniProt P43405); assay: Inhibition of human recombinant Syk
Splenocyte = assay: cells; conditions: Mus musculus, BALB/c
cells = conditions: Mus musculus, CBA, Bone marrow cell

## CN1CCN(c2nc(C3=C(c4c[nH]c5ccccc45)C(=O)NC3=O)c3ccccc3n2)CC1 [SOTRASTAURIN]
[1]
  IC50: 0.0062 µM
[2]
  pKa: 7.4
Rattus norvegicus [3]
  Activity: Active
Rattus norvegicus [4]
  Activity: Active
Cynomolgus monkey
  Activity: Active
[5]
  IC50: 5.4 µM
[6]
  AUC(0-inf): 1630 ng·h/mL
[7]
  half-life: 3.2 h
[8]
  Vd: 6.5 L/kg
[9]
  Tmax: 0.5 h
[10]
  Cmax: 622 ng/mL
[11]
  bioavailability: 34%
[12]
  IC50: 0.87 µM
[13]
  IC50: 1.5 µM
[14]
  IC50: 3.3 µM
[15]
  IC50: 5.5 µM
[16]
  IC50: 7.3 µM
[17]
  IC50: 9.1 µM
[18]
  IC50: > 10 µM
[19]
  IC50: > 10 µM
[20]
  IC50: > 10 µM
Ephrin type-B receptor 4
  IC50: > 10 µM
[21]
  IC50: > 10 µM
[22]
  IC50: > 10 µM
[23]
  IC50: > 10 µM
[24]
  IC50: > 10 µM
[25]
  IC50: > 10 µM
[26]
  IC50: > 10 µM
[27]
  IC50: > 10 µM
[28]
  IC50: > 10 µM
[29]
  IC50: > 10 µM
[30]
  IC50: > 10 µM
[31]
  IC50: > 10 µM
[32]
  IC50: > 10 µM
[33]
  IC50: > 10 µM
[34]
  IC50: > 10 µM
[35]
  IC50: > 10 µM
[36]
  IC50: > 10 µM
[37]
  IC50: > 10 µM
Splenocyte
  IC50: 0.128 µM
cells
  IC50: 3.7 µM

Source: ChEMBL document CHEMBL1156112, “Discovery of 3-(1H-indol-3-yl)-4-[2-(4-methylpiperazin-1-yl)quinazolin-4-yl]pyrrole-2,5-dione (AEB071), a potent and selective inhibitor of protein kinase C isotypes” (J Med Chem, 2009)
